The source made the active and inactive calls. The rule behind the calls is not given here.
How the values were obtained:
[1] = target: Tyrosine-protein kinase JAK3 (Homo sapiens) (UniProt P52333); assay: Inhibition of JAK3 (unknown origin) at 0.1 uM preincubated for 20 mins followed by [33P]ATP addition measured after 120 mins by Hotspot assay relative to control
Outline: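 Radiometric HotSpot kinase assay. Buffer: 20 mM HEPES pH 7.5, 10 mM MgCl2, 1 mM EGTA, 0.02% Brij35, 0.02 mg/mL BSA, 0.1 mM Na3VO4, 2 mM DTT, 1% DMSO. Compound added about 20 min before ATP/[33P]ATP (10 μM final). Reactions run 120 min at 25 °C, spotted on P81 filters and washed in phosphoric acid. Activity expressed relative to DMSO after background subtraction. Single-concentration panel at 100 nM in duplicate.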

[2] = target: Non-receptor tyrosine-protein kinase TYK2 (Homo sapiens, UniProt P29597); assay: Inhibition of human TYK2 (V877 to C1187 residues) expressed in mammalian expression system assessed as residual activity at 100 nM by KINOMEScan assay relative to control
Outline: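 DiscoveRx competition-binding panel of 97 kinases, measuring binding to the kinase ATP site rather than catalytic turnover. The test compound was run at a single 100 nM concentration. Results are given as % of control binding.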

[3] = test system: Mast/stem cell growth factor receptor Kit (Homo sapiens), P10721 [V559D,T670I]; assay: Inhibition of human KIT (Y545 to D952 residues) V559D/T670I double mutant expressed in bacterial expression system assessed as residual activity at 100 nM by KINOMEScan assay relative to control
Outline: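 Done by DiscoveRx as an ATP-site binding panel covering 97 kinases across the kinome. It measures binding rather than inhibition of phosphate transfer. The compound was tested at 100 nM, and the result is expressed as percent of control binding.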

[4] = Antiproliferative activity against human MDA-MB-231 cells after 72 hrs by MTT assay; type: functional, cell-based; conditions: MDA-MB-231, 72 h
[5] = target: Phosphatidylinositol 4,5-bisphosphate 3-kinase catalytic subunit gamma isoform (Homo sapiens, UniProt P48736); assay: Inhibition of human PI3Kgamma (S144 to A1102 residues) expressed in mammalian expression system by KINOMEScan assay
[6] = target: Tyrosine-protein kinase JAK3 (Homo sapiens, UniProt P52333); assay: Inhibition of human JAK3 JH1 catalytic domain (I781 to S1124 residues) expressed in mammalian expression system by KINOMEScan assay
[7] = Antiproliferative activity against human OPM2 cells after 48 hrs by CellTiter-Glo assay; type: functional, cell-based; conditions: OPM-2, 48 h
Outline: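 OPM2 grown in RPMI 1640 with 10% FBS and penicillin/streptomycin at 37 °C, 5% CO2. Treated at 25,000 cells/well in triplicate for 48 h. Viability read by CellTiter-Glo luminescence. IC50 taken from a sigmoidal fit of % viability vs log concentration.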

[8] = Antiproliferative activity against human KHYG cells after 48 hrs by CellTiter-Glo assay; type: functional, cell-based
[9] = test system: HEL 92.1.7; assay: Inhibition of colony formation in HEL 92.1.7 cells harboring JAK2 V617F mutant after 14 to 16 days; type: functional, cell-based; conditions: Homo sapiens
Outline: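 HEL cells (200 cells/mL) mixed into methylcellulose semi-solid medium with inhibitor at various concentrations. Incubated 14-16 days, then colonies counted. Data given as mean ± SEM.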

[10] = Antiproliferative activity against mouse TAMH cells after 24 hrs by CellTiter-Glo assay; type: ADME, cell-based
[11] = target: T1, Protein deacetylase HDAC6 (Homo sapiens) (UniProt Q9UBN7); assay: Inhibition of HDAC6 in human KMS-12-BM cells assessed as increase in acetylated tubulin level at 2 times antiproliferative IC50 up to 48 hrs by immunoblot method; type: cell-based
T1 sequence (whole entry): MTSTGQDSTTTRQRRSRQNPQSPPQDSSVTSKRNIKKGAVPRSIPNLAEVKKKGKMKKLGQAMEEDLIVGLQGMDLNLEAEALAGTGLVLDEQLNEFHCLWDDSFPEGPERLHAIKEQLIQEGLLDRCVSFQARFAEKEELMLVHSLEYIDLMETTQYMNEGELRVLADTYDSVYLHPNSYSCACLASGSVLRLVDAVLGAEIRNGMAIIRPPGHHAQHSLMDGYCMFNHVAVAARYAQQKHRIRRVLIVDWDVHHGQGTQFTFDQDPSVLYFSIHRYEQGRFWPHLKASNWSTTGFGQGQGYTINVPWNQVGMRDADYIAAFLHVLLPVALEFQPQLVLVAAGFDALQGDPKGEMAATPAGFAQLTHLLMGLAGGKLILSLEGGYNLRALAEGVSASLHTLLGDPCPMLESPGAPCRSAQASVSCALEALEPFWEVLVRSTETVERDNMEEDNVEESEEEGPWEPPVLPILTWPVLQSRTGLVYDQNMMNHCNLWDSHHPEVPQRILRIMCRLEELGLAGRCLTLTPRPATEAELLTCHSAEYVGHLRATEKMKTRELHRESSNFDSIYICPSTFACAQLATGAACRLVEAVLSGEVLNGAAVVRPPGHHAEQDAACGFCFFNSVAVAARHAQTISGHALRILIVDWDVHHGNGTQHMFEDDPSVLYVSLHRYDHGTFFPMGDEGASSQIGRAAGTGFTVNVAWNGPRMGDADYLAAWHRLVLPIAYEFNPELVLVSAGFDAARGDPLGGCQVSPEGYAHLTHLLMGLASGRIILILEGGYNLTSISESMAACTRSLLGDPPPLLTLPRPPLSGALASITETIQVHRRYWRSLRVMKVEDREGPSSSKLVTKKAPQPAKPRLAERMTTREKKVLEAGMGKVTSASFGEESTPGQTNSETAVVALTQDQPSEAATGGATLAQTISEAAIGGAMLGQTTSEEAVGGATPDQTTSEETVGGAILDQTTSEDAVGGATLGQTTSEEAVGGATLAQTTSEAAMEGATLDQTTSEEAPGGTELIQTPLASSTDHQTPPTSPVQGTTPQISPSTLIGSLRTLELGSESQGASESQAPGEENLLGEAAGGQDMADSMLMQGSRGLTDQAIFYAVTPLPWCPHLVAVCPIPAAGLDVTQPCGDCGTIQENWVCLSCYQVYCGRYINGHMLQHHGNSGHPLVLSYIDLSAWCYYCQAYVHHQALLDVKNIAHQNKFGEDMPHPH
Outline: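 KMS-12-BM or MOLM-14 cells (at least 3x10^6 per condition) treated at about 2x their proliferation IC50 in a time course of 0 to 48 h. Tubastatin (15 μM, 48 h) used as HDAC6 control. Lysates immunoblotted for acetyl-α-tubulin and acetyl-H3 (Lys9/Lys14); re-probed for α-tubulin and H3.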

Non-receptor tyrosine-protein kinase TYK2, sequence (P29597 whole entry, the tested form may be a part): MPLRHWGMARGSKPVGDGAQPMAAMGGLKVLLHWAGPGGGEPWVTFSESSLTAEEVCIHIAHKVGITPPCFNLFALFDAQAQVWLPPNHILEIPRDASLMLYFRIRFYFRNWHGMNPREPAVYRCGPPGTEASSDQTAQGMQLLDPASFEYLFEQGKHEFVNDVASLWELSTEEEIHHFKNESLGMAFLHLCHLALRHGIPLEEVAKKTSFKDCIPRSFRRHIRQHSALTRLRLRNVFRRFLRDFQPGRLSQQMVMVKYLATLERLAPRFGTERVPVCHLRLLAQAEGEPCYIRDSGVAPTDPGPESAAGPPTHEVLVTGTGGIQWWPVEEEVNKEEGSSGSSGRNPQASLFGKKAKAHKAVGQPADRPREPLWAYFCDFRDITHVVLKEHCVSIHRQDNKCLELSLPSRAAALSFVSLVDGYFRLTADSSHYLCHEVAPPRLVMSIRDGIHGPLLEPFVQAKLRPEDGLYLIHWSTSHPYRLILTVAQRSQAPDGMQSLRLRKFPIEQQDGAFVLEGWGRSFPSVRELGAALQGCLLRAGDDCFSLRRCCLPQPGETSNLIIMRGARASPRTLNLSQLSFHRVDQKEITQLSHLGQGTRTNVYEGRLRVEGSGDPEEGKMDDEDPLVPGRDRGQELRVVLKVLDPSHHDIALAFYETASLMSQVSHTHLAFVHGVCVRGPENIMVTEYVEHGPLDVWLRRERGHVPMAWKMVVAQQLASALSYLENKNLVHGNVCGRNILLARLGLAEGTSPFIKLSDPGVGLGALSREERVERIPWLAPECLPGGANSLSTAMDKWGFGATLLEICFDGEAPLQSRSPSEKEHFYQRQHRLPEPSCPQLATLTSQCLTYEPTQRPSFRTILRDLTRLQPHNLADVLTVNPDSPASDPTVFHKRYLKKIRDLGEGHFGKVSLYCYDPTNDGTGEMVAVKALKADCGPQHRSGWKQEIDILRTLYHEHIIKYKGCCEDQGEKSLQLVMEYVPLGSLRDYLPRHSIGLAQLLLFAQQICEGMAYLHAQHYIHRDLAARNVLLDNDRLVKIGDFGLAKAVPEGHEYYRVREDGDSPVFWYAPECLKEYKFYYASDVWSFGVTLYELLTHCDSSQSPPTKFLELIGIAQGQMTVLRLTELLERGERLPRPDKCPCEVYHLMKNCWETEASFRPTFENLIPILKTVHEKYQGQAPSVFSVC
Phosphatidylinositol 4,5-bisphosphate 3-kinase catalytic subunit gamma isoform, sequence (P48736 whole entry, the tested form may be a part, canonical isoform): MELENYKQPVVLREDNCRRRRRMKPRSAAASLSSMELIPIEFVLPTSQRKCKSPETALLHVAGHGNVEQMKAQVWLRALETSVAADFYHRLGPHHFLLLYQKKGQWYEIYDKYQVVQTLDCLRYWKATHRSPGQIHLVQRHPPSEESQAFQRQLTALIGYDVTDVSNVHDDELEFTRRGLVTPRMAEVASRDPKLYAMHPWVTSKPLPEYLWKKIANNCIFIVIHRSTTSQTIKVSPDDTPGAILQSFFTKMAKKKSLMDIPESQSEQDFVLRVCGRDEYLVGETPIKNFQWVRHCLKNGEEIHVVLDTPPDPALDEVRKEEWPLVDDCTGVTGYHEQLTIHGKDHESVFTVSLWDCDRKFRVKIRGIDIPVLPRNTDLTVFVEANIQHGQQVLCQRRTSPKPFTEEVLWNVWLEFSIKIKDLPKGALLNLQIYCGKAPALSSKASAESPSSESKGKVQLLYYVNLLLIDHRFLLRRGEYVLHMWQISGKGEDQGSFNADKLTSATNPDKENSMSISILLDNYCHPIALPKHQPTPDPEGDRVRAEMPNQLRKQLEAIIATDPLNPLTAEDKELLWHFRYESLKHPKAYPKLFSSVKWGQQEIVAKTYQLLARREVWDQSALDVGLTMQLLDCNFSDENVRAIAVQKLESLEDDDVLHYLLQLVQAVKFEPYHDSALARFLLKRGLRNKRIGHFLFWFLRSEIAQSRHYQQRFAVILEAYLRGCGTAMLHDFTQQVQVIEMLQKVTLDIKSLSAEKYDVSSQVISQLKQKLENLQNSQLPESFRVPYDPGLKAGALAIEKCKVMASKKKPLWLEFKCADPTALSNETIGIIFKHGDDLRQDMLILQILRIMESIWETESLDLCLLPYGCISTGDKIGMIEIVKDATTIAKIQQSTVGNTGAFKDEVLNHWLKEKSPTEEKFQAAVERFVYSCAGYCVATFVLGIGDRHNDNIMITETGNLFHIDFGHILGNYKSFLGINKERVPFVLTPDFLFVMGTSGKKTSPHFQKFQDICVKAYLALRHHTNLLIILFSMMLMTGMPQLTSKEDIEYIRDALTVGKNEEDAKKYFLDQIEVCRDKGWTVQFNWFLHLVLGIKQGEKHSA
Tyrosine-protein kinase JAK3 (Homo sapiens), sequence (P52333 whole entry): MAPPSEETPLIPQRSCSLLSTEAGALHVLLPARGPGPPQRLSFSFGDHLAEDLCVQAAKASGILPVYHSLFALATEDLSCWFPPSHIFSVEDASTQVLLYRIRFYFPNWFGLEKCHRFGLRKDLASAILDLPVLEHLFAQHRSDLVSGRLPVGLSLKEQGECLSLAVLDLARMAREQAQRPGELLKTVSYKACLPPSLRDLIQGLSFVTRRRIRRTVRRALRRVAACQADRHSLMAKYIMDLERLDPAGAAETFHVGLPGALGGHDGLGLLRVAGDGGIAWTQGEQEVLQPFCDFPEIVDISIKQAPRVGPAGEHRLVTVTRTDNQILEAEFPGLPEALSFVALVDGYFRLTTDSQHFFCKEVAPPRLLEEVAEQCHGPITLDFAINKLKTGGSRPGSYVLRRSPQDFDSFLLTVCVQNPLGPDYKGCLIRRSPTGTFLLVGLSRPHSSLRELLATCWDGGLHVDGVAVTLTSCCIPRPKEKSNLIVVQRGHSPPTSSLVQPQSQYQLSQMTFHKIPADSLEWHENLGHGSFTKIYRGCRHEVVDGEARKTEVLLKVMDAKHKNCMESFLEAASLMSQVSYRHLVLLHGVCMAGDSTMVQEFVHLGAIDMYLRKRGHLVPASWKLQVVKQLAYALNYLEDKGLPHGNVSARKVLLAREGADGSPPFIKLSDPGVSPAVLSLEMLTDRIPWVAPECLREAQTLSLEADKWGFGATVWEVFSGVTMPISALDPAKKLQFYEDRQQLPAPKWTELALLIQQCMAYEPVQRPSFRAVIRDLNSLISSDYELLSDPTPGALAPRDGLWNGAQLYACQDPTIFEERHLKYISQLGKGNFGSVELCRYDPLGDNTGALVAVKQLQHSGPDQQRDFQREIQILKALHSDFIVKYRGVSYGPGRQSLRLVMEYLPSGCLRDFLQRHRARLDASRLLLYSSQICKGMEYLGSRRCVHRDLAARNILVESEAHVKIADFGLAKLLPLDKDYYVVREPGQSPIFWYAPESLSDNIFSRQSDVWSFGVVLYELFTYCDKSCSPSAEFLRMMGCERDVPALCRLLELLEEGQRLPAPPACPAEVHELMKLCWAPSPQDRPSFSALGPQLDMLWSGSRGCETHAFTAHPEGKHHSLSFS
Tyrosine-protein kinase JAK3, sequence (P52333 whole entry, the tested form may be a part): as the sequence (P52333 whole entry) above
Mast/stem cell growth factor receptor Kit (Homo sapiens), P10721 [V559D,T670I], sequence (P10721 whole entry V559D/T670I, the tested form may be a part): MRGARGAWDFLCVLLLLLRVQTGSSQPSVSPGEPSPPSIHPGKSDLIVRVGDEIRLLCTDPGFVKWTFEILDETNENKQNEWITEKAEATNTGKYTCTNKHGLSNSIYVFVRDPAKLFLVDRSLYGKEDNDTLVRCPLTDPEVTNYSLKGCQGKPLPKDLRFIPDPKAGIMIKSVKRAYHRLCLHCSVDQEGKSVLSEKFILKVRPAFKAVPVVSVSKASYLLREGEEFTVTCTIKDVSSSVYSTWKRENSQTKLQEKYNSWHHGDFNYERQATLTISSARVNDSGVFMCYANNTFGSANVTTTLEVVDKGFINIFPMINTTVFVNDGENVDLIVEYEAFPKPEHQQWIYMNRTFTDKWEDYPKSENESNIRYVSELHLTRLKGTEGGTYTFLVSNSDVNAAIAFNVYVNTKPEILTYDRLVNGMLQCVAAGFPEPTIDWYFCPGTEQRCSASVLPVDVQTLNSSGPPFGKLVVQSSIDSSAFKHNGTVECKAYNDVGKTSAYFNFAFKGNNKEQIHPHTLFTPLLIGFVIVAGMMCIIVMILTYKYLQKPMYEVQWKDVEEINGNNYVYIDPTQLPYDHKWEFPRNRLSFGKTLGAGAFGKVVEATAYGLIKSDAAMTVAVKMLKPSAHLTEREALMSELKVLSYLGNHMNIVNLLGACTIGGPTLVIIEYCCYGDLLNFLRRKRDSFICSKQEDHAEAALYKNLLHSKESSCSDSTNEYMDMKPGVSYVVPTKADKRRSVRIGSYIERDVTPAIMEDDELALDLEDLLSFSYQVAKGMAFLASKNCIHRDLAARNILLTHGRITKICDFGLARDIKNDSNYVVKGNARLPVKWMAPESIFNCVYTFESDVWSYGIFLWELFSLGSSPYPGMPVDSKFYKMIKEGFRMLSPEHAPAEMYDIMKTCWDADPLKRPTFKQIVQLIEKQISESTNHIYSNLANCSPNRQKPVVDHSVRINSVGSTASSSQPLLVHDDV

Work on `O=C(CCCCCCOc1ccc2cc1COC/C=C/COCc1cccc(c1)-c1ccnc(n1)N2)NO` yielded an inhibition [1] of 55%, an Activity [2] of 4.9% and an Activity [3] of 31%. It also gave an IC50 [4] of 1430 nM, an IC50 [5] of 10 to 1000 nM and an IC50 [6] of 10 to 1000 nM. For the same compound, the IC50 [7] was 2050 nM, the IC50 [8] was 1090 nM and the inhibition [9] was “Dose-dependent effect”. The IC50 [10] was 9570 nM and the inhibition [11] was “Active”.
